Test results from ChEMBL document CHEMBL4673407, “Fragment-Based Discovery of Novel Allosteric MEK1 Binders” (ACS Med Chem Lett, 2021).

Key:
[1] = biological target: T1, Dual specificity mitogen-activated protein kinase kinase 1 (Homo sapiens, UniProt Q02750); experiment: Binding affinity to full length biotinylated 6His/Avi-tagged/Tev-fused human MEK1 expressed in Escherichia coli in presence of AMP-PNP by SPR assay
[2] = Octanol-water partition coefficient, log D of the compound at pH 7.4 by shake flask method; type: physicochemical
[3] = biological target: T1, Dual specificity mitogen-activated protein kinase kinase 1; experiment: Binding affinity to full length biotinylated 6His/Avi-tagged/Tev-fused human MEK1 expressed in Escherichia coli in absence of AMP-PNP by SPR assay
[4] = Intrinsic clearance in rat hepatocytes; type: ADME, cell-based, Hepatocyte
Procedure, shortened: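 Rat hepatocyte stability; intrinsic clearance expressed in μL/(min 1E6) cells.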

[5] = Intrinsic clearance in human liver microsomes; type: ADME, Microsome; settings: read-out: CLH
Procedure, shortened: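 Human liver microsomal stability; intrinsic clearance expressed in μL/(min mg).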

T1 sequence (Q02750 whole entry, the tested form may be a part): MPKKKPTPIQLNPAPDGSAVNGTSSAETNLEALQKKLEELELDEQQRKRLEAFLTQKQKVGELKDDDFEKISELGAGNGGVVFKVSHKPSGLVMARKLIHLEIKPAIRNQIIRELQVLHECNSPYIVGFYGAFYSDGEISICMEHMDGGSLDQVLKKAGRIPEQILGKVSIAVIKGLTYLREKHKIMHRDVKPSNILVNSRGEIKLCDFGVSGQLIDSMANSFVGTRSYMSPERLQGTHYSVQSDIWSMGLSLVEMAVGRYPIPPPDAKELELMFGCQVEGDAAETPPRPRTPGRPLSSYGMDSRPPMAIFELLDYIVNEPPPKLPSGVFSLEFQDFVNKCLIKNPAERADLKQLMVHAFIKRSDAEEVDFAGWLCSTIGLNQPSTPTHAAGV

Row | Compound | logD [2] | also measured
1 | O=C(CC1SCCNC1=O)Nc1ccc(Cl)cc1 (stereo not drawn) | 1.8 | Kd [1]: 7.4 µM; Kd [3]: 14 µM
2 | O=C(CC1SCCNC1=O)Nc1ccc(OC(F)F)cc1 (stereo not drawn) | 1.5 | 
3 | O=C(CC1SCCNC1=O)Nc1ccc(Cl)c(Cl)c1 (stereo not drawn) | 2.3 | Kd [1]: 65 µM; Kd [3]: 87 µM
4 | O=C(CC1SCCNC1=O)Nc1ccc(OC(F)(F)F)cc1 (stereo not drawn) |  | Kd [1]: > 1000 µM
5 | O=C(CC1SCCNC1=O)Nc1ccc2c(c1)OCO2 (stereo not drawn) | 0.9 | 
6 | O=C(CC1SCCNC1=O)Nc1ccc(F)cc1 (stereo not drawn) | 1.2 | 
7 | COc1ccc(N(C)C(=O)CC2SCCNC2=O)cc1 (stereo not drawn) |  | Kd [1]: > 1000 µM
8 | CCOc1ccc(NC(=O)CC2SCCNC2=O)cc1 (stereo not drawn) | 1.3 | 
9 | COc1ccc(C2CC(=O)NCCS2)cc1 (stereo not drawn) | 1.6 | 
10 | COc1ccccc1NC(=O)CC1SCCNC1=O (stereo not drawn) | 0.8 | 
11 | COc1ccc(-c2cccc(=O)[nH]2)cc1 | 1.4 | 
12 | O=C(CC1SCCNC1=O)Nc1ccc(O)cc1 (stereo not drawn) | 0.1 | 
13 | O=C(CC1SCCNC1=O)Nc1ccccc1 (stereo not drawn) | 0.8 | 
14 | O=C(c1cccnc1)c1cc2ccccc2[nH]1 | 2.3 | Kd [1]: 65 µM; Kd [3]: 59 µM
15 | COc1cccc(NC(=O)CC2SCCNC2=O)c1 (stereo not drawn) | 1 | 
16 | CCN(C)c1cc(-c2ccccc2O)nc2nccn12 | 2.9 | 
17 | COc1ccc(NC(=O)CC2SCCNC2=O)cc1F (stereo not drawn) | 1.1 | 
18 | CC(=O)Nc1ccc2c(C(F)(F)F)cc(=O)oc2c1 | 1.8 | 
19 | O=c1[nH]ccc2nc(-c3ccccc3)cn12 | 2 | 
20 | COc1ccc(NC(=O)CC2SCCNC2=O)cc1 (stereo not drawn) | 0.8 | CLH [4]: 34 µL/min; microsomal CLint [5]: 8 µL/min/mg
